The campaign covered roughly 200,000 compounds. Fewer than 10 were called active.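 How the source made its calls: active means activation factor at least 2 at 20 µM; inactive means the rest.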 The list is a sample of the results.

The target in the assay is Alkaline phosphatase, tissue-nonspecific isozyme (Homo sapiens) (UniProt P05186). As to the kind of experiment: TNAP activators at high phosphate acceptor level, primary screen, biochemical, luminescence, uHTS (AID 1136). To be noted: purified TNAP, CDP-star luminescence, 1 M DEA, 30 min; at 20 µM; active compounds read high; 0 = EDTA background, 1 = DMSO-only activity. An outline of the steps: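 Assay system: human TNAP; Input: enzyme diluted 1/800 final; Reagent: CDP-star luminogenic substrate at 100 µM final; Timing: 30 min, room temperature; Signal: luminescence; Evaluation: TNAP activation factor scaled between EDTA and DMSO control wells.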
Chain of Alkaline phosphatase, tissue-nonspecific isozyme (Homo sapiens) (P05186 whole entry, looked up): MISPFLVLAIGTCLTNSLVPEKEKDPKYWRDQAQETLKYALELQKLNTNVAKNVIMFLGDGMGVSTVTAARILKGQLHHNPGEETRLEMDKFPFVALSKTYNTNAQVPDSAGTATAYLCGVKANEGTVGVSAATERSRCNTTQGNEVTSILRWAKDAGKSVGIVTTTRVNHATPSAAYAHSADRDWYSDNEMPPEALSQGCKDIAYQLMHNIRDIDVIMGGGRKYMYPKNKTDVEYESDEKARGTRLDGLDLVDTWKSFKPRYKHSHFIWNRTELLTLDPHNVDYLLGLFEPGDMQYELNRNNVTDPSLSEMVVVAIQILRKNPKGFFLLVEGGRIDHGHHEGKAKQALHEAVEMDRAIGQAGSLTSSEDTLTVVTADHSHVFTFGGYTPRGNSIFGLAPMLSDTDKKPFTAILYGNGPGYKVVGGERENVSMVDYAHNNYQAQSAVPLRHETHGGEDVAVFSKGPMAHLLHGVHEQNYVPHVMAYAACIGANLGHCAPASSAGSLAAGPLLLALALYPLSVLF
Turning to `CCN(CC)c1ccc2c(Nc3ccccc3)c(C=O)c(=O)oc2c1`, the activation factor is 1 (inactive).
Take `Cn1cccc1/C=C1\SC(=O)N(CC(=O)Nc2ccc(F)cc2)C1=O`: the activation factor was 1.1 (inactive).
As to `Clc1cccc(CN2COc3c(cc(Cl)c4cccnc34)C2)c1`, the activation factor is 1.1 (inactive).
With `COc1cc(OC)cc(-c2nnc(SCC(=O)Nc3ccc(C(=O)O)cc3)s2)c1`, the activation factor is 1 (inactive).
On to `CCOC(=O)C1=NOC(Cn2cc(C(C)=O)c(=O)[nH]c2=O)C1` (stereo unspecified), for which the activation factor is 1 (inactive).
For `COc1ccc(C)cc1NC(=O)CSc1nnc(CC(=O)Nc2ccccc2F)n1C`, the activation factor is 1.1 (inactive).
For `Clc1ccc(-n2nnnc2-c2cnc(-c3ccccn3)nc2-c2cccs2)cc1`, the activation factor was 1 (inactive).
On to `Cc1ccccc1-c1n[nH]c(=S)n1/N=C/c1ccc(-c2ccccc2Br)o1`, for which the activation factor is 0.9 (inactive).
`O=S(=O)(Nc1ncccn1)c1ccc(NS(=O)(=O)c2cccc(Cl)c2Cl)cc1`: the activation factor is 1 (inactive).
The same measure for `C=CCC1(CC=C)CCCN1C(=O)CC1C(=O)NCCN1Cc1ccccc1OC` (stereo unspecified): 1 (inactive).
`COc1ccccc1C(=O)Nn1c(-c2cccs2)nc2ccccc2c1=O`: the activation factor was 1 (inactive).
Take `Cc1cccc(Nc2nc3c(S(=O)(=O)c4ccccc4)nnn3c3ccccc23)c1C`: the activation factor was 1.1 (inactive).
For `Cc1cccc(NC(=O)/C=C/c2ccc3c(c2)OCO3)n1`, the activation factor was 1 (inactive).
The same measure for `C=CCc1ccc(OCC(O)CN2CCN(Cc3ccccc3)CC2)c(OC)c1` (stereo unspecified): 1 (inactive).
Regarding `Cc1ccc(CN2CCN(/N=C/c3cccnc3)CC2)c(C)c1`, the activation factor is 1 (inactive).
`CCOC(=O)c1sc(=NC(=O)/C=C/c2cccs2)n(C)c1C`: the activation factor was 1 (inactive).
For the compound `CCOc1ccc(C(=O)NCCCN2CCCC2=O)cc1`, the activation factor was 1 (inactive).
For the compound `CCCCN1C(=O)c2ccc(C(=O)Nc3ccc(S(=O)(=O)N(C)C)cc3)cc2C1=O`, the activation factor is 1 (inactive).
The same measure for `CCN(CC(=O)NC1CCS(=O)(=O)C1)c1nc(-c2cccnc2)nc2ccccc12` (stereo unspecified): 1 (inactive).
The figure for `CCc1ccccc1NC(=S)N(CCN1CCCCCC1)Cc1ccco1` is 1 (inactive); for `Cc1ccc2[nH]c(C(=O)O)c(NC(=O)c3ccccc3[N+](=O)[O-])c2c1` it is 1 (inactive); for `COc1cccc(CC2(CO)CCN(Cc3cnc(-c4cccc(C)c4)nc3)CC2)c1` it is 1.1 (inactive).
The same measure for `O=C(NCc1nnc(SCC(=O)N2CCCc3ccccc32)o1)c1ccccc1F`: 1 (inactive); for `Cc1ccc(S(=O)(=O)NC(=O)COc2ccccc2C)cc1`: 1 (inactive).
Take `Cc1[nH]c2ccccc2c1/C=C(/C#N)C(=O)NC(C)C`: the activation factor was 1 (inactive).
Regarding `C=CCOC(=O)C1=C[C@@H](c2ccccc2)C[C@@H](OCc2ccc(CO)cc2)O1`, the activation factor was 1.1 (inactive).
As for `NC1=C([N+](=O)[O-])C(c2ccccc2)C2=C(CCCC2=O)O1` (stereo unspecified), the activation factor was 1 (inactive).
Turning to `COC(=O)C1CCN(CC(N)=O)CC1`, the activation factor is 1.1 (inactive).
For the compound `CCOC(=O)c1cccc(NC(=O)CCOc2ccccc2)c1`, the activation factor was 1 (inactive).
The same measure for `Clc1ccc(CN2CCN(/N=C/c3cccnc3)CC2)cc1`: 1 (inactive); for `Cc1ccc(O)c(-c2cc(C(=O)NCc3ccccc3)[nH]n2)c1`: 2.3 (active).
For the compound `COc1ccc(C(=O)CSc2nc(C)cc(C)n2)cc1[N+](=O)[O-]`, the activation factor was 1 (inactive).
In the case of `CC1(C)C2CCC1(C)C(OC(=O)c1ccc(O)cc1)C2` (stereo unspecified), the activation factor was 1.1 (inactive).
For the compound `CCOC(=O)COc1cc(O)c2c(=O)cc(-c3ccccc3)oc2c1`, the activation factor is 1 (inactive).
In the case of `COc1ccc(N2CCN(C(=O)CNS(=O)(=O)c3ccc(C)c(C)c3)CC2)cc1`, the activation factor was 1.1 (inactive).
Take `CC1CCC(C(C)C)C(=O)/C1=C\c1ccc(NC(=O)CCC(=O)O)cc1` (stereo unspecified): the activation factor was 1.1 (inactive).
As to `COc1ccccc1CN(C)C(=O)C1(c2ccc(Cl)cc2)CC1`, the activation factor was 1 (inactive).
On to `CC(=O)c1cccc(NC(=O)[C@@H](NC(N)=O)C(C)C)c1`, for which the activation factor is 1 (inactive).
As for `COC(=O)CCSc1cc([N+](=O)[O-])cc2c1c(C1OCCS1)nn2-c1ccccc1` (stereo unspecified), the activation factor is 1 (inactive).
Take `COC(=O)CC1=NN(c2ccccc2)C(=O)C1`: the activation factor is 1 (inactive).
As to `COc1ccc(C(=O)NC(=S)Nc2ccc(Cl)cn2)cc1OC`, the activation factor is 1.1 (inactive).
For the compound `CC(C)(C)NCc1cc(Br)ccc1OC1CCCC1`, the activation factor was 1 (inactive).
On to `Cc1nn(C)cc1C(=O)Nc1ccccc1Br`, for which the activation factor was 1 (inactive).
The figure for `CCCCC(CC)CNC(=O)C(=O)C1C(=O)Nc2ccccc21` (stereo unspecified) is 1 (inactive).
Take `O=C(CN1CCN(c2ccc(O)cc2)CC1)NC1CCCc2ccccc21` (stereo unspecified): the activation factor is 1 (inactive).
The same measure for `Cc1ccc(NS(=O)(=O)c2ccc(C)c(NC(=O)COc3ccc4ccccc4c3)c2)c(C)c1`: 1 (inactive).
For the compound `CN1CCN(/N=C/c2ccc(C#N)cc2)CC1`, the activation factor is 1 (inactive).
In the case of `COc1ccccc1NC(=O)C1=C(C)Nc2nc3ccccc3n2C1c1cccs1` (stereo unspecified), the activation factor is 1 (inactive).
As to `COc1ccc(CNc2c(CO)cnc3c2cnn3C)cc1`, the activation factor was 1 (inactive).
On to `CCN(C(=O)c1ccc(Br)cc1)c1ccccc1`, for which the activation factor is 1 (inactive).
`Cc1nc2sc3c(c2c(=O)n1NC(=O)CCl)CCCC3`: the activation factor was 1 (inactive).
As for `O=C(c1ccc(Cl)c([N+](=O)[O-])c1)N1CCN(c2ccccc2)CC1`, the activation factor was 1 (inactive).
Consider `Oc1cccc(C2c3[nH]c4ccccc4c3CCN2Cc2cnn(-c3ccccc3)c2)c1` (stereo unspecified), for which the activation factor was 1 (inactive).
Take `O=C(O/N=C(/c1ccccc1)c1ccncc1)c1ccccc1[N+](=O)[O-]`: the activation factor is 1.1 (inactive).
For the compound `Cc1ccc(CNC(=O)c2ccccc2CCc2ccccc2)cc1`, the activation factor was 1.1 (inactive).
Take `O=C(CN1C2=NCCN2c2ccccc21)c1cccs1`: the activation factor was 1.1 (inactive).
The figure for `CCOc1ccc(N2C(=O)CN(c3cccc4ccccc34)C2=S)cc1` is 1.1 (inactive).
The figure for `Cc1cc(C)cc(OCC(=O)Nc2ccc(S(=O)(=O)Nc3ccccn3)cc2)c1` is 1 (inactive).
As for `Cc1cc(C)c(S(=O)(=O)N2CCOCC2)cc1C`, the activation factor was 1 (inactive).
On to `O=C(NCCc1ccccc1)C1CCC(Cn2c(=O)c3ccccc3n(Cc3cccnc3)c2=O)CC1` (stereo unspecified), for which the activation factor is 0.9 (inactive).
For the compound `O=C1C2C3C=CC(C3)C2C(=O)N1c1ccc(-c2nc3ccccc3c(=O)o2)cc1` (stereo unspecified), the activation factor was 1 (inactive).
The same measure for `Cn1c2c(c(=O)n(C)c1=O)C(c1cccc([N+](=O)[O-])c1)Nc1ccccc1O2` (stereo unspecified): 1 (inactive).
For `N#Cc1cnn2cc(CCN3CCOCC3)c(-c3ccc(F)cc3)nc12`, the activation factor was 1 (inactive).
The figure for `COc1ccc(Sc2nc(-c3ccccc3)ncc2OC)cc1` is 1 (inactive); for `CC(NC(=O)c1cccc2ccccc12)c1ccc2c(c1)CCCC2` (stereo unspecified) it is 1 (inactive); for `O=C(/C=C/c1c(F)cccc1Cl)Nc1nn[nH]n1` it is 1 (inactive).
Regarding `CCOC(=O)C1(Cc2cccc(OC)c2)CCCN(S(=O)(=O)c2cccnc2)C1` (stereo unspecified), the activation factor is 1.1 (inactive).
The figure for `COc1cc(OC)nc(S(C)(=O)=O)n1` is 1 (inactive); for `O=C(O)c1ccc2c3c(cccc13)C(=O)N(OS(=O)(=O)c1ccccc1)C2=O` it is 1 (inactive).
For `Cc1ccc(CN(Cc2cccnc2)C(=S)Nc2cc(Cl)ccc2C)cc1`, the activation factor was 1.1 (inactive).
The same measure for `COc1ccc(C)cc1NC(=O)NCc1ccccn1`: 1 (inactive); for `CCOc1ccc(C(C)=O)cc1CSc1nnc(-c2ccncc2)n1CCOC`: 1 (inactive); for `NC(=O)COc1ccc(C23CC4CC(CC(C4)C2)C3)cc1`: 1.1 (inactive).
Take `Cc1nnsc1C(=O)N/N=C/c1cccc(C(F)(F)F)c1`: the activation factor was 1 (inactive).
`N#CCOc1ccc(C2=NO[C@@H]3[C@@H]4C[C@@H]([C@H]5C(=O)N(c6ccc7c(c6)OCO7)C(=O)[C@@H]45)[C@H]23)cc1`: the activation factor is 1 (inactive).
The figure for `C=CS(=O)c1sc(Cl)c(N2CCOCC2)c1[N+](=O)[O-]` (stereo unspecified) is 1 (inactive).

The values above are taken from PubChem BioAssay AID1136 (Sanford-Burnham Center for Chemical Genomics, 2008).
